Where two headings read alike, the source gives them in different places.
Experiments:
[1] = system: patients; conditions: cited from earlier work
[2] = system: patients with recurrent, platinum-sensitive ovarian cancer; conditions: niraparib 300 mg daily + bevacizumab 15 mg/kg d1 q21d vs niraparib 300 mg daily alone; cited from earlier work
[3] = system: patients with high-grade epithelial ovarian, fallopian tube, or primary peritoneal cancer; assay type: in vivo, human
Procedure, shortened: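 Patients had newly diagnosed stage IIIB–IV disease, ECOG 0–1 and no prior anticancer therapy. All received six cycles of carboplatin AUC 5 plus paclitaxel 175 mg/m2 and bevacizumab, each d1 q21d. Oral maintenance drug began within 9 weeks, continuous BID in 28-day cycles, first dose 7 days before bevacizumab. Three-patient cohorts (Fibonacci triplets). DLTs were assessed over the first two cycles, with AEs graded by CTCAE v4.03.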

[4] = Rucaparib plasma pharmacokinetics in patients; assay type: in vivo, human; conditions: for AUC(0-t) / Tmax / Cmax: human, plasma, oral; for Tmax: mean (±SD)
Procedure, shortened: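 Oral dosing was 400, 500 or 600 mg BID. Cycle 1 blood was drawn on day −7 (first dose, before bevacizumab), day 1 (bevacizumab infusion) and day 21, at 1, 2, 3, 4, 6, 8 and 24 h post-dose. Plasma was assayed by validated HPLC-MS. Day −7 yielded Cmax, Tmax and AUC0–8h, and days 1/21 gave steady-state Cmax, Cmin and AUC, all by noncompartmental analysis. Summaries were mean, SD, CV, median and geometric mean.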

[5] = system: patients; conditions: rucaparib 600 mg BID single agent, ARIEL3; cited from earlier work
[6] = system: PARP1; conditions: read-out: IC50, enzymatic activity of PARP1; cited from earlier work
[7] = system: PARP2; conditions: read-out: IC50, enzymatic activity of PARP2; cited from earlier work
[8] = system: PARP enzymes at sites of DNA damage; conditions: cited from earlier work
[9] = rucaparib 400 mg BID (n = 3) + bevacizumab
[10] = rucaparib 500 mg BID (n = 3) + bevacizumab
[11] = rucaparib 600 mg BID (n = 3) + bevacizumab
[12] = steady state, day 1 (bevacizumab infusion), 400 mg BID, n 3
[13] = steady state, day 1 (bevacizumab infusion), 500 mg BID, n 3
[14] = steady state, day 1 (bevacizumab infusion), 600 mg BID, n 3
[15] = steady state, day 21, with bevacizumab, 400 mg BID, n 2
[16] = steady state, day 21, with bevacizumab, 500 mg BID, n 3
[17] = steady state, day 21, with bevacizumab, 600 mg BID, n 2

In the case of `NC(=O)c1cccc2cn(-c3ccc([C@@H]4CCCNC4)cc3)nc12` [niraparib], the “incidence of thrombocytopenia and hypertension” value ([1]; vs olaparib or rucaparib) is listed as “higher incidence” and the “PFS adjusted hazard ratio” value [2] is listed as 0.35.

With `CNCc1ccc(-c2[nH]c3cc(F)cc4c3c2CCNC4=O)cc1` [rucaparib] the “maximum tolerated dose (MTD)” value ([3]; BID, combined with bevacizumab 15 mg/kg d1 q21d) was 500 mg, the “safety concerns from the combination of rucaparib and bevacizumab” value ([3]; all dose cohorts) was “no new safety concerns” and the “Anemia, grade 1: number of patients with an event” value [3, 9] was 1. For the same compound, the “Arthralgia, grade 1: number of patients with an event” value [3, 9] was 2 (2), the “Arthralgia, grade 1: number of total events” value [3, 9] was 2 (2) and the “Cutaneous erythema, grade 1: number of patients with an event” value [3, 9] was 1. For the same compound, the “Fatigue, grade 1: number of patients with an event” value (“Fatigue, grade 1: number” for short) [3, 9] was 1, the “Feet paresthesia, grade 1: number of patients with an event” value [3, 9] was 1 and the “Genital herpes, grade 1: number of patients with an event” value [3, 9] was 1. For the same compound, the “Genital herpes, grade 2: number of patients with an event” value [3, 9] was 1, the “Headache, grade 1: number of patients with an event” value [3, 9] was 1 and the “Mucosal dryness, grade 1: number of patients with an event” value [3, 9] was 1. The “Nausea, grade 1: number of patients with an event” value [3, 9] was 1, the “Neuropathy, grade 1: number of patients with an event” value [3, 9] was 1 and the “Transaminases increase, grade 1: number of patients with an event” value [3, 9] was 1. The “dose-limiting toxicities (DLTs)” value ([3]; rucaparib 400 mg BID + bevacizumab 15 mg/kg d1 q21d) was “No DLTs”, the “Abdominal pain, grade 1: number of patients with an event” value [3, 10] was 1 and the “Arthralgia, grade 1: number of patients with an event” value [3, 10] was 1. The “Bleeding gums, grade 1: number of patients with an event” value [3, 10] was 1, the “Diarrhea, grade 1: number of patients with an event” value [3, 10] was 1 and the “Diarrhea, grade 1: number of total events” value [3, 10] was 3. For the same compound, the “Dysgeusia, grade 1: number of patients with an event” value [3, 10] was 1, the “Dysgeusia, grade 2: number of patients with an event” value [3, 10] was 1 and the “Fatigue, grade 1: number” value [3, 10] was 1. For the same compound, the “Flushes, grade 1: number of patients with an event” value [3, 10] was 1, the “High cholesterol, grade 1: number of patients with an event” value [3, 10] was 1 and the “High cholesterol, grade 2: number of patients with an event” value [3, 10] was 1. For the same compound, the “Hypertension, grade 2: number of patients with an event” value [3, 10] was 3 (3), the “Hypertension, grade 2: number of total events” value [3, 10] was 3 (3) and the “Insomnia, grade 2: number of patients with an event” value [3, 10] was 1. The “Nausea, grade 1: number of patients with an event” value [3, 10] was 2 (2), the “Nausea, grade 1: number of total events” value [3, 10] was 2 (2) and the “Transaminases increase, grade 1: number of patients with an event” value [3, 10] was 1. The “Vomiting, grade 1: number of patients with an event” value [3, 10] was 1, the “dose-limiting toxicities (DLTs)” value ([3]; rucaparib 500 mg BID + bevacizumab 15 mg/kg d1 q21d) was “No DLTs” and the “ALT increase, grade 2: number of patients with an event” value [3, 11] was 1. For the same compound, the “ALT increase, grade 3: number of patients with an event” value [3, 11] was 1, the “AST increase, grade 2: number of patients with an event” value [3, 11] was 1 and the “AST increase, grade 3: number of patients with an event” value [3, 11] was 1. For the same compound, the “Abdominal pain, grade 1: number of patients with an event” value [3, 11] was 1, the “Arthralgia, grade 1: number of patients with an event” value [3, 11] was 1 and the “Arthralgia, grade 2: number of patients with an event” value [3, 11] was 1. The “Constipation, grade 2: number of patients with an event” value [3, 11] was 1, the “Depression, grade 1: number of patients with an event” value [3, 11] was 1 and the “Depression, grade 1: number of total events” value [3, 11] was 2. The “Depression, grade 2: number of patients with an event” value [3, 11] was 1, the “Depression, grade 3: number of patients with an event” value [3, 11] was 1 and the “Diarrhea, grade 1: number of patients with an event” value [3, 11] was 1. For the same compound, the “Dysgeusia, grade 1: number of patients with an event” value [3, 11] was 1, the “Epigastralgia, grade 1: number of patients with an event” value [3, 11] was 1 and the “Fatigue, grade 1: number” value [3, 11] was 1. The “Fever, grade 2: number of patients with an event” value [3, 11] was 1, the “Hallucination, grade 3: number of patients with an event” value [3, 11] was 1 and the “Headache, grade 1: number of patients with an event” value [3, 11] was 1. For the same compound, the “Lack of appetite, grade 1: number of patients with an event” value [3, 11] was 1, the “Limb pain, grade 1: number of patients with an event” value [3, 11] was 1 and the “Mucositis, grade 1: number of patients with an event” value [3, 11] was 1. The “Nausea, grade 1: number of patients with an event” value [3, 11] was 3, the “Nausea, grade 1: number of total events” value [3, 11] was 4 and the “Nausea, grade 2: number of patients with an event” value [3, 11] was 1. For the same compound, the “Nausea, grade 2: number of total events” value [3, 11] was 3, the “Neutrophils decreased, grade 2: number of patients with an event” value [3, 11] was 1 and the “Skin bruises, grade 1: number of patients with an event” value [3, 11] was 1. The “Stranguria, grade 1: number of patients with an event” value [3, 11] was 1, the “Toothache, grade 1: number of patients with an event” value [3, 11] was 1 and the “patients affected by DLTs” value ([3]; rucaparib 600 mg BID + bevacizumab 15 mg/kg d1 q21d) was “two out of three patients”. The “range of trough concentrations” value ([4]; 400 mg BID) was 1.5 to 1.6 µg/mL, the “range of trough concentrations” value ([4]; 500 mg BID) was 1.8 to 2.0 µg/mL and the “range of trough concentrations” value ([4]; 600 mg BID) was 1.6 to 2.1 µg/mL. The “dose proportionality of plasma exposure” value ([4]; 400-600 mg BID) was “approximately dose proportional”, the “Cmax and AUC at steady state (days 1 and 21) relative to day −7” value ([4]; all dose levels) was “two to three times higher” and the “Cmin, mean (±SD)” value ([4]; first administration, day −7, 400 mg BID, n 3) was 200 ± 100 ng/mL. The “Cmin, mean (±SD)” value ([4]; first administration, day −7, 500 mg BID, n 3) was 400 ± 100 ng/mL, the “Cmin, mean (±SD)” value ([4]; first administration, day −7, 600 mg BID, n 3) was 300 ± 200 ng/mL and the AUC(0-t) ([4]; 400 mg) was 3400 ± 800 ng·h/mL. It also gave a Tmax ([4]; 400 mg, first administration, day −7, 400 mg BID, n 3) of 3.4 ± 0.7 h, an AUC(0-t) ([4]; 500 mg) of 4700 ± 1900 ng·h/mL and a Cmax ([4]; 500 mg) of 900 ± 600 ng/mL. For the same compound, the Tmax ([4]; 500 mg, steady state, day 21, with bevacizumab, 500 mg BID, n 3) was 2 ± 1 h, the AUC(0-t) ([4]; 600 mg) was 4900 ± 1600 ng·h/mL and the Cmax ([4]; 600 mg) was 1000 ± 200 ng/mL. The Tmax ([4]; 600 mg, first administration, day −7, 600 mg BID, n 3) was 3.4 ± 1.2 h, the Tmax [4, 12] was 4.6 ± 2.9 h and the Tmax [4, 13] was 1.7 ± 1.2 h. The Tmax [4, 14] was 3 ± 1 h, the “CmaxSS, mean (±SD)” value [4, 12] was 2400 ± 200 ng/mL and the “CminSS, mean (±SD)” value [4, 12] was 1400 ± 300 ng/mL. The “Ctrough, mean (±SD)” value [4, 12] was 1600 ± 100 ng/mL, the “CmaxSS, mean (±SD)” value [4, 13] was 2600 ± 500 ng/mL and the “CminSS, mean (±SD)” value [4, 13] was 1600 ± 700 ng/mL. For the same compound, the “Ctrough, mean (±SD)” value [4, 13] was 1800 ± 700 ng/mL, the “CmaxSS, mean (±SD)” value [4, 14] was 2600 ± 500 ng/mL and the “CminSS, mean (±SD)” value [4, 14] was 1400 ± 300 ng/mL. The “Ctrough, mean (±SD)” value [4, 14] was 1600 ± 100 ng/mL, the “CmaxSS, mean (±SD)” value [4, 15] was 2600 ± 900 ng/mL and the “CminSS, mean (±SD)” value [4, 15] was 1300 ± 400 ng/mL. The “Ctrough, mean (±SD)” value [4, 15] was 1500 ± 300 ng/mL, the “CmaxSS, mean (±SD)” value [4, 16] was 2300 ± 400 ng/mL and the “CminSS, mean (±SD)” value [4, 16] was 1500 ± 500 ng/mL. The “Ctrough, mean (±SD)” value [4, 16] was 2000 ± 600 ng/mL, the “CmaxSS, mean (±SD)” value [4, 17] was 2500 ± 1300 ng/mL and the “CminSS, mean (±SD)” value [4, 17] was 1600 ± 1200 ng/mL. The “Ctrough, mean (±SD)” value [4, 17] was 2100 ± 300 ng/mL, the “patients with dose reduction due to a TEAE” value [5] was 55% and the “patients with grade 3 or higher TEAEs” value [5] was 56%. The “patients with grade 3 or higher anemia” value [5] was 19% and the “incidence of increased alanine/aspartate aminotransferase levels” value ([1]; vs olaparib or niraparib) was “higher incidence”.

In the case of `Cn1ncnc1[C@H]1c2n[nH]c(=O)c3cc(F)cc(c23)N[C@@H]1c1ccc(F)cc1` [talazoparib], the IC50 [6] is listed as […], the IC50 [7] is listed as […] and the “potency for DNA trapping” value [8] is listed as “more potent DNA trapping abilities”.

In the case of bevacizumab, the “most frequent bevacizumab-related AE” value ([3]; combination with rucaparib) is reported as “hypertension”.
